Source: ChEMBL document CHEMBL4665734, “Optimization of globomycin analogs as novel gram-negative antibiotics” (Bioorg Med Chem Lett, 2020)
Converted amounts (≈) assume the structure as drawn. Starred links: 1 amine or outer side, 2 acyl side, 3 side chain; linkers in the order of their positions; H or OH if unused. Non-standard residues stand in square brackets, D forms with d. Residues, ends and D or L forms follow the SMILES beside them. *: point of attachment. X1 = CCCCCC[C@@H](OC[C@@H](C)N[*:1])[C@@H](C)C(=O)[*:2]; X16 = CCCC[C@@H](C(=O)[*:2])N(CCCC)CCN[*:1]; Gly(cHept) = N[C@H](C(=O)O)C1CCCCCC1; aThr = C[C@H](O)[C@H](N)C(=O)O; NMeL = CN[C@@H](CC(C)C)C(=O)O; Chg = N[C@H](C(=O)O)C1CCCCC1; NMeNva = CCC[C@H](NC)C(=O)O; Dap = NC[C@H](N)C(=O)O; NH(CH2)3NH2 = NCCCN*; X15 = O=C(O)CCCNCCC*

Tests used:
[1] = Growth inhibition of Staphylococcus aureus USA300
Escherichia coli = test: Inhibition of LspA in Escherichia coli CFT073imp4213 harboring outer membrane-permeable mutant assessed as inhibition of bacterial growth
Method in brief: (§1)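 Read-out is the minimum inhibitory concentration, reported in µM.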

Escherichia coli CFT073 = test: Inhibition of LspA in wild type Escherichia coli CFT073 assessed as inhibition of bacterial growth; method in brief: as §1
[2] = Lipophilicity, logD of the compound at pH 7.4; settings: buffer

Work on `CCCCCCCCCC[C@H]1OC(=O)CNC(=O)[C@H]([C@H](C)O)NC(=O)[C@H](CO)NC(=O)[C@H]([C@@H](C)CC)NC(=O)[C@H](CC(C)C)N(C)C(=O)[C@@H]1C` yielded an MIC [1] of 25 µM (≈ 17.8 µg/mL), an MIC (Escherichia coli) of 0.016 µM (≈ 0.0114 µg/mL) and an MIC (Escherichia coli CFT073) of 9.4 µM (≈ 6.69 µg/mL).
Work on `CCCCCC[C@H]1OC(=O)CNC(=O)[C@H]([C@H](C)O)NC(=O)[C@H](CN)NC(=O)[C@H](c2ccccc2)NC(=O)[C@H](CC(C)C)N(C)C(=O)[C@@H]1C` yielded an MIC [1] of over 100 µM, an MIC (Escherichia coli) of 1.6 µM (≈ 1.08 µg/mL) and an MIC (Escherichia coli CFT073) of 71 µM (≈ 47.9 µg/mL).
`CC(C)C[C@H]1C(=O)N[C@@H](C2CCCCC2)C(=O)N[C@@H](CN)C(=O)N[C@@H]([C@H](C)O)C(=O)NCC(=O)O[C@H](CCCCCCC(C)(C)O)[C@@H](C)C(=O)N1C` gave a logD ([2]; pH 7.4, logD) of 2.2, an MIC [1] of over 100 µM and an MIC (Escherichia coli) of 0.55 µM (≈ 0.406 µg/mL). The MIC (Escherichia coli CFT073) was 15 µM (≈ 11.1 µg/mL).
`CCCCCC[C@H]1OC(=O)CNC(=O)[C@H]([C@H](C)O)NC(=O)[C@H](CN)NC(=O)[C@H](C2CCCCC2)NC(=O)[C@H](CC(C)C)N(C)C(=O)[C@@H]1C` showed an MIC [1] of over 100 µM, an MIC (Escherichia coli) of 0.059 µM (≈ 0.0402 µg/mL) and an MIC (Escherichia coli CFT073) of 3.1 µM (≈ 2.11 µg/mL).
`CCCCCCCCCC[C@H]1OC(=O)CNC(=O)[C@H]([C@H](C)O)NC(=O)[C@H](C)NC(=O)[C@H]([C@@H](C)CC)NC(=O)[C@H](CC(C)C)N(C)C(=O)[C@@H]1C` showed an MIC [1] of 25 µM (≈ 17.4 µg/mL), an MIC (Escherichia coli) of 25 µM (≈ 17.4 µg/mL) and an MIC (Escherichia coli CFT073) of 100 µM (≈ 69.6 µg/mL).
For `CCCCCCCCCC[C@H]1OC(=O)CNC(=O)[C@H]([C@H](C)O)NC(=O)[C@H](CN)NC(=O)[C@H]([C@@H](C)CC)NC(=O)[C@H](CC(C)C)N(C)C(=O)[C@@H]1C`, the MIC [1] was 13 µM (≈ 9.24 µg/mL), the MIC (Escherichia coli) was 0.03 µM (≈ 0.0213 µg/mL) and the MIC (Escherichia coli CFT073) was 2.2 µM (≈ 1.56 µg/mL).
In the case of `CC[C@@H](C)[C@@H]1NC(=O)[C@H](CC(C)C)N(C)C(=O)[C@H](C)[C@@H](CCCCCC(F)(F)F)OC(=O)CNC(=O)[C@H]([C@H](C)O)NC(=O)[C@H](CN)NC1=O`, the logD ([2]; pH 7.4, logD) is reported as 2, the MIC [1] is reported as over 100 µM and the MIC (Escherichia coli) is reported as 0.39 µM (≈ 0.276 µg/mL). It also gave an MIC (Escherichia coli CFT073) of 25 µM (≈ 17.7 µg/mL).
Work on `CCCCCC[C@H]1OC[C@@H](C)NC(=O)[C@H](COc2ccc(CCN)cc2)NC(=O)[C@H](CN)NC(=O)[C@H](C2CCCCC2)NC(=O)[C@H](CCC)N(C)C(=O)[C@@H]1C` yielded a logD ([2]; pH 7.4, logD) of 2.4, an MIC [1] of 25 µM (≈ 19.3 µg/mL) and an MIC (Escherichia coli) of 0.048 µM (≈ 0.0371 µg/mL). For the same molecule, the MIC (Escherichia coli CFT073) was 1.6 µM (≈ 1.24 µg/mL).
In the case of `CCCCCC[C@H]1OC[C@@H](C)NC(=O)[C@H](COc2ccc(CN)cc2)NC(=O)[C@H](CN)NC(=O)[C@H](C2CCCCC2)NC(=O)[C@H](CCC)N(C)C(=O)[C@@H]1C`, the logD ([2]; pH 7.4, logD) is reported as 2.5, the MIC [1] is reported as 100 µM (≈ 75.8 µg/mL) and the MIC (Escherichia coli) is reported as 0.39 µM (≈ 0.296 µg/mL). For the same molecule, the MIC (Escherichia coli CFT073) was 6.3 µM (≈ 4.78 µg/mL).
In the case of `CCCCCCCCCC[C@H]1OC(=O)CNC(=O)[C@H]([C@H](C)O)NC(=O)[C@H](Cc2c[nH]cn2)NC(=O)[C@H]([C@@H](C)CC)NC(=O)[C@H](CC(C)C)N(C)C(=O)[C@@H]1C`, the MIC [1] is reported as 25 µM (≈ 19.1 µg/mL), the MIC (Escherichia coli) is reported as 6.3 µM (≈ 4.8 µg/mL) and the MIC (Escherichia coli CFT073) is reported as 100 µM (≈ 76.2 µg/mL).
`CCCCCCCCCC[C@H]1OC(=O)CNC(=O)[C@H]([C@H](C)O)NC(=O)[C@H](CN)NC(=O)[C@H]([C@H](C)CC)NC(=O)[C@H](CC(C)C)N(C)C(=O)[C@@H]1C` showed a logD ([2]; pH 7.4, logD) of 4.6, an MIC [1] of 15 µM (≈ 10.7 µg/mL) and an MIC (Escherichia coli) of 0.011 µM (≈ 0.00782 µg/mL). It also gave an MIC (Escherichia coli CFT073) of 2.1 µM (≈ 1.49 µg/mL).
`CCC[C@H]1C(=O)N[C@@H](C2CCCCCC2)C(=O)N[C@@H](CN)C(=O)N[C@@H]([C@H](C)O)C(=O)NCC(=O)O[C@H](CC2CC3(CCC3)C2)[C@@H](C)C(=O)N1C` gave a logD ([2]; pH 7.4, logD) of 2.9, an MIC [1] of 50 µM (≈ 35.2 µg/mL) and an MIC (Escherichia coli) of 0.009 µM (≈ 0.00634 µg/mL). The MIC (Escherichia coli CFT073) was 0.78 µM (≈ 0.55 µg/mL).
Work on `CCCCCC[C@H]1OC[C@@H](C)NC(=O)[C@H](CC(=O)NCCCN)NC(=O)[C@H](CN)NC(=O)[C@H](C2CCCCCC2)NC(=O)[C@H](CCC)N(C)C(=O)[C@@H]1C` (cyclo(D(NH(CH2)3NH2)[X1][NMeNva][Gly(cHept)][Dap])) yielded a logD ([2]; pH 7.4, logD) of 1.3, an MIC [1] of 100 µM (≈ 75.1 µg/mL) and an MIC (Escherichia coli) of 0.39 µM (≈ 0.293 µg/mL). It also gave an MIC (Escherichia coli CFT073) of 18 µM (≈ 13.5 µg/mL).
Molecule `CCCC[C@H]1C(=O)N(C)[C@@H](CC(C)C)C(=O)N[C@@H](C2CCCCC2)C(=O)N[C@@H](CN)C(=O)N[C@@H]([C@H](C)O)C(=O)NCCN1CCCC` (cyclo([Chg][Dap][aThr][X16][NMeL])) has an MIC [1] of 100 µM (≈ 66.6 µg/mL), an MIC (Escherichia coli) of 0.1 µM (≈ 0.0666 µg/mL) and an MIC (Escherichia coli CFT073) of 6.3 µM (≈ 4.2 µg/mL).
Work on `CCCCCC[C@H]1OC[C@@H](C)NC(=O)[C@H](COCCCNCCCC(=O)O)NC(=O)[C@H](CN)NC(=O)[C@H](C2CCCCCC2)NC(=O)[C@H](CCC)N(C)C(=O)[C@@H]1C` (cyclo([Dap]S(X15)[X1][NMeNva][Gly(cHept)])) yielded an MIC [1] of over 100 µM, an MIC (Escherichia coli) of 0.78 µM (≈ 0.632 µg/mL) and an MIC (Escherichia coli CFT073) of 100 µM (≈ 81 µg/mL).
In the case of `CCC[C@H]1C(=O)N[C@@H](C2CCCCCC2)C(=O)N[C@@H](CN)C(=O)N[C@@H]([C@H](C)O)C(=O)NCC(=O)O[C@H](CC2CC3CCC2C3)[C@@H](C)C(=O)N1C` (stereo in doubt; 26) [listing 1 of 2 here], the logD ([2]; pH 7.4, logD) is reported as 2.8 and the MIC [1] is reported as 100 µM (≈ 70.5 µg/mL).
Molecule `CCC[C@H]1C(=O)N[C@@H](C2CCCCCC2)C(=O)N[C@@H](CN)C(=O)N[C@@H]([C@H](C)O)C(=O)NCC(=O)O[C@H](CC2CC3CCC2C3)[C@@H](C)C(=O)N1C` (stereo in doubt; 26) [listing 2 of 2 here] has an MIC (Escherichia coli) of 0.041 µM (≈ 0.0289 µg/mL) and an MIC (Escherichia coli CFT073) of 0.97 µM (≈ 0.684 µg/mL).
`CCC[C@H]1C(=O)N[C@@H](C2CCCCCC2)C(=O)N[C@@H](CN)C(=O)N[C@@H]([C@H](C)O)C(=O)NCC(=O)O[C@H](CC2CC3CCC2C3)[C@@H](C)C(=O)N1C` (stereo in doubt; 27) [listing 1 of 2 here] gave a logD ([2]; pH 7.4) of 2.9.
`CCC[C@H]1C(=O)N[C@@H](C2CCCCCC2)C(=O)N[C@@H](CN)C(=O)N[C@@H]([C@H](C)O)C(=O)NCC(=O)O[C@H](CC2CC3CCC2C3)[C@@H](C)C(=O)N1C` (stereo in doubt; 27) [listing 2 of 2 here] showed an MIC (Escherichia coli) of 0.009 µM (≈ 0.00634 µg/mL) and an MIC (Escherichia coli CFT073) of 0.78 µM (≈ 0.55 µg/mL).
